Results taken from BindingDB's records for doi:10.1021/jm00148a007 (1985).

Experiments:
Histamine H2 receptor [1] = biological target: T1, Histamine H2 receptor (Cavia porcellus, UniProt P47747); test: Antagonistic activity against H2 receptor in guinea pig was evaluated
In short: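 Isolated guinea pig atrium preparation loaded with 400-mg tension, with propranolol (0.5 μM) present throughout. Histamine concentration-response curves were run with and without several antagonist concentrations (B). The dose ratio x was taken from histamine concentrations giving half-maximal responses. K_B was calculated as B/(x − 1), and pA2 = −log K_B.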

Histamine H2 receptor [2] = biological target: T1, Histamine H2 receptor; test: Antagonistic activity against H2 receptor in guinea pig.

T1 sequence (P47747 whole entry): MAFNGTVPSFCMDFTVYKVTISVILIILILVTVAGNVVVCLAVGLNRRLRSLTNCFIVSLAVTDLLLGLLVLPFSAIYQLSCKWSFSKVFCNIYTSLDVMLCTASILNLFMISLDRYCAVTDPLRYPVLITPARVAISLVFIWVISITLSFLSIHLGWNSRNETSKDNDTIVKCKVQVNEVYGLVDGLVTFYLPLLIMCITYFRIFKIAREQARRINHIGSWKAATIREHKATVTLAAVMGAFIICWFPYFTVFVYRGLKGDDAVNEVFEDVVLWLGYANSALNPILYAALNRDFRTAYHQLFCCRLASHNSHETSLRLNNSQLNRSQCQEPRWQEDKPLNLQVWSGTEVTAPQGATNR

SMILES | Kd (Histamine H2 receptor [1]) [µM] | Kd (Histamine H2 receptor [2]) [µM]
CSC(=NCCSCc1[nH]cnc1C)NCCCc1cnc[nH]1 | 17.8 | –
Cc1nc[nH]c1CSCCNC(=N)NCCCc1cn(C)cn1 | – | 1.58
